# Measles CPE: protection of cells from measles virus; Measles virus-infected cells, CPE protection, absorbance; AID 841; protection (pct of control), % at 4 µM; 140,000 tested, 1.5% active; in the data active = protection mostly above about 24%, no sharp cut-off; inactive = mostly below about 26%
# INS promoter inh: TRM-6 insulin promoter activity inhibition. inhibition, % at 2 µM. TRM-6 cells (human fetal islet line), insulin promoter-eGFP reporter, imaging; reporter expression induced with tamoxifen. 130,000 tested, 0.9% active;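 active = inhibition above the mean plus 3 SD, with well images judged a real hit on visual review, cut at about 60% in these data, passing the limit was not always enough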
# Mdm2 ligase inh: Mdm2 E3 ligase (human) inhibition; 210,000 tested, 0.11% active; Q00987; cell-based MDM2 ubiquitination luciferase reporter, 2 h; 0 = plate control, 100 = twice control, blank-subtracted; signal enhancement, % at 5 µM;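 active = signal enhancement of 30% or more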;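 note: luminescence tracks abundance of the self-degrading MDM2-luciferase fusion protein; higher signal means inhibition of MDM2 E3 ligase activity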
# Target sequence (Q00987 whole entry, looked up, the tested form may be a part): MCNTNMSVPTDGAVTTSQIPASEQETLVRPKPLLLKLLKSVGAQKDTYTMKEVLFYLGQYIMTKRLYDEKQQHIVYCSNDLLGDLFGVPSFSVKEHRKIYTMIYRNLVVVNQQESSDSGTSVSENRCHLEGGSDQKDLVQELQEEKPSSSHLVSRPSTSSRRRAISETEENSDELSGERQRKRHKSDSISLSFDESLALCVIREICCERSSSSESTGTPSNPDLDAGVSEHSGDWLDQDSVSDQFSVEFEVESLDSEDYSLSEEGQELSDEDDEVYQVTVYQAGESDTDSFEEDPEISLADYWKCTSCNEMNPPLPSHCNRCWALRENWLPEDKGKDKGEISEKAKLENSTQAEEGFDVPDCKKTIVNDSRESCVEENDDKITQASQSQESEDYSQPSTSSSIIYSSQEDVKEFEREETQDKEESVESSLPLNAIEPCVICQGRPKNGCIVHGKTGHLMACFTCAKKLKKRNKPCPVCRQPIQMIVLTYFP
#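 Material: stable MDM2–luciferase fusion reporter cells / Quantity: 2000 cells/well / Dosing: single 5 µM compound dose, 0.2% final DMSO / Buffer or medium: DMEM / Schedule: 4 h cell settling then 2 h compound exposure, 37 °C / Detection: luminescence with SteadyLite reagent, 15 min at room temperature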
# Yeast life ext: extends the lifespan of yeast; inhibition of the nicotinamide effect, % at 10 µM; S. cerevisiae growth with nicotinamide, OD615; deaD strain in restrictive glucose medium; 130,000 tested, 0.68% active;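 active = inhibition above a set limit, placed 3 SD over the median of all compounds, cut at about 26% in these data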;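 note: 0% = nicotinamide-treated wells and 100% = cells grown without nicotinamide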
#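 Material: Modified budding yeast, DeaD strain | Medium: Restrictive glucose medium | Probe or stimulus: 1.5 mM nicotinamide | Dosing: Single dose 10 µM compound, 0.25% DMSO | Times: 48 h at 30 °C | Technique: OD615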
# RAM inhibit: inhibitors of the yeast RAM network; inhibition, % at 50 µM; S. cerevisiae dse1pr::URA3 reporter, 5-FOA growth OD615, 2 d; analog-sensitive cbk1-as2 kinase mutant strain; AID 868; 190,000 tested, 1.8% active;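 active = inhibition above a set limit, 3 SD over mean compound inhibition, cut at about 8.4% in these data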;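 note: 0% = DMSO-only wells with no growth and 100% = 10 µM 1-NA-PP1 full growth; inhibition rescues growth on 5-FOA so higher OD means more RAM inhibition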
# BB579 growth dn: chemicals that inhibit yeast BB579 growth in restrictive medium (lifespan-shortening candidates); 140,000 tested, 0.51% active; inhibition, % at 10 µM; S. cerevisiae BB579 growth, OD615, 48 h; AID 804;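 active = inhibition above a set limit, 3 SD over the mean compound inhibition, cut at about 44% in these data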
#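 Test system: Saccharomyces cerevisiae DeaD strain BB579, replicative lifespan model yeast | Buffer or medium: Restrictive CSMM-D medium | Doses: One dose, 10 µM compound with 0.25% DMSO | Incubation: 48 h exposure, 30 °C | Detection: Culture absorbance at 615 nm | Control set: Amphotericin B at 10 µg/mL as positive control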
# RAM efflux-def: RAM network inhibition, efflux-deficient strain. shares compounds with RAM inhibit. S. cerevisiae efflux-deficient reporter strain, 5-FOA growth OD615, 2 days. max inhibition, %. 1,200 tested, under 10 active. AID 1305; call rule not given here;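 note: plate controls were vehicle for no effect and reference inhibitor for full effect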
# The depositor's hits bear a star; nt = no result given. Rows were chosen to be rich in hits. Some 4% of all compounds tested hit in one or more screens of this group.
SMILES,Measles CPE,INS promoter inh,Mdm2 ligase inh,Yeast life ext,RAM inhibit,BB579 growth dn,RAM efflux-def
Cc1ccc(S(=O)(=O)N2CCC(=O)N(C(COCc3cccc(Cl)c3)Cc3ccccc3)CC2)cc1 (stereo not drawn),7,-25,nt,12,15*,-38,4
O=C(Nc1ccc(Oc2ccc3ccccc3c2)cc1)c1ccco1,0,nt,-1,-23,15*,-23,4
Cc1cc(NC(=O)COC(=O)C(Nc2ccc(C(F)(F)F)cc2Cl)C(C)C)no1 (stereo not drawn),14,nt,-7,-4,13*,-34,6
O=C(O)CC(NC(=O)C1c2ccccc2Oc2ccccc21)c1ccc(OC2CCCC2)cc1 (stereo not drawn),nt,nt,4,nt,1,nt,nt
Cc1ccc(NC(=O)c2ccc(F)cc2)cc1S(=O)(=O)N1CCCCCC1,nt,nt,-21,nt,12*,nt,2
CN1CCN(C(=S)C(=O)Nc2ccc(Br)cc2)CC1,nt,nt,-6,nt,1,nt,nt
Cc1nc2ccccc2c(=O)n1NC(=O)c1cccc([N+](=O)[O-])c1,nt,nt,-15,nt,2,nt,nt
O=C(CSc1nnc(-c2ccc(Cl)s2)o1)N1CCCc2ccccc21,12,7,-19,-5,14*,-23,2
COc1ccc(N=C2S/C(=C\c3cccs3)C(=O)N2CC(C)C)cc1,20,3,-7,5,5,-52,nt
COc1ccc(/C=N/NC(=O)c2ccncc2)cc1CSc1nc2ccccc2s1,5,nt,-4,-1,5,-39,nt
CS(=O)(=O)Nc1ccc(C(=O)Nc2ccccc2Sc2ccccc2)cc1,13,4,-6,6,12*,-35,1
C=CCn1c(=O)/c(=C2/SC(C)=C(C)N2CC)s/c1=C1/C(=O)N(CC)C(=S)N1c1ccccc1,4,0,-15,-2,2,-48,nt
O=C(CSc1nc(Cc2ccccc2)nc2ccccc12)c1ccc2c(c1)OCCO2,25,nt,-22,-5,5,-39,nt
CC(C)C(=O)Nc1ccc(N2CCCC2)c(Cl)c1,nt,-33,-4,nt,1,nt,nt
O=C(NCc1nc(-c2ccc(C(F)(F)F)cc2)no1)Nc1cc(Cl)cc(Cl)c1,nt,nt,-10,nt,nt,nt,nt
O=C(Nc1ccc2c(c1)OCO2)c1ccc(COc2ccc3c(c2)CCC3)o1,24,0,-7,-8,11*,-35,3
COc1ccc(N=C2S/C(=C\c3ccc(C)s3)C(=O)N2CC(C)C)cc1,5,7,-17,-5,15*,-34,4
Cc1cccc(/C=C2\Oc3cc(OS(C)(=O)=O)ccc3C2=O)c1,9,-6,-6,-6,12*,-37,4
COc1ccc(CCNC(=S)NC2CCN(Cc3ccccc3)CC2)cc1,nt,19,-20,nt,1,nt,nt
O=C(CCCSc1nc2ccccc2[nH]1)Nc1nnc(-c2ccccc2)o1,19,6,-20,-18,14*,-14,2
COc1ccc(-c2cc(C(=O)O)[nH]n2)cc1OC,2,39,-14,-16,1,-13,nt
CCOC(=O)c1c(C)[nH]c(N=Nc2ccccc2C)c1C,11,29,-25,-11,20*,-7,5
CCc1cc2c(Sc3nc4ccccc4s3)ncnc2s1,9,nt,-19,-15,13*,2,2
O=C(CSCc1nc2c(nnn2Cc2ccc(F)cc2)c(=O)[nH]1)Nc1cccc(C(F)(F)F)c1,nt,nt,7,nt,16*,nt,1
CCCN(CC1CC1)C(=O)CSc1ncnc2sc(C)c(C)c12,10,15,-12,-4,14*,-26,2
SMILES,Measles CPE,INS promoter inh,Mdm2 ligase inh,Yeast life ext,RAM inhibit,BB579 growth dn,RAM efflux-def
O=S(=O)(c1ccccc1)n1nc(-c2ccccc2)nc1NCc1ccco1,15,35,-19,-2,16*,-31,6
C=CCN1C(=O)/C(=C\c2cc(Br)c(OCc3ccccn3)c(OC)c2)SC1=S,nt,nt,-1,nt,19*,nt,2
COc1ccc(C2N(Cc3ccccc3)CC(=O)N2/N=C(\C)c2ccccc2)cc1 (stereo not drawn),9,-86,-92,-4,0,-33,nt
CC(C)COC(=O)/C(C#N)=C/c1cn(Cc2ccccc2)c2ccccc12,9,nt,6,5,19*,-36,11
C=C(C)COc1ccc(-c2[nH]ncc2Oc2ccccc2OCC)c(O)c1,19,-85,-6,-15,16*,-5,2
C=CCn1c(SCC(=O)Nc2ccccc2C)nnc1-c1ccncc1,-2,-33,-13,-7,14*,12,2
CC(C)C(=O)NNC(=O)c1cc2sccc2s1,nt,nt,-4,nt,nt,nt,nt
CC(C)OC(=O)/C(C#N)=C/c1cn(Cc2ccccc2)c2ccccc12,5,nt,0,-1,16*,-46,6
O=C(/C=C/c1ccc(O)cc1)c1ccccc1,nt,nt,-16,nt,nt,nt,nt
COc1cc(CC(NC(C)=O)C(=O)NC2CCN(c3c(Cc4ccccc4)c(C)nc4ncnn34)CC2)cc(OC)c1 (stereo not drawn),2,17,-4,10,14*,-32,3
O=c1c2c3c(sc2nc(NCCO)n1CCc1ccccc1)CCCCC3,nt,-3,-9,-10,6,-9,nt
CCOC(=O)c1cnn(-c2ccccc2)c1-n1cccc1C(=O)C(=O)N(CC)CC,nt,5,-19,nt,-1,nt,nt
Cc1cccc(/C=C\c2nc3ccccc3c(=O)[nH]2)c1,9,21,-9,-7,11*,-46,2
CCCCCCn1c(=O)c(C(=O)N/N=C/c2cccc(F)c2)c(O)c2ccccc21,nt,-36,-26,nt,16*,nt,5
CCc1ccc(NC(=O)Cn2c(SC)nc3ccccc32)cc1,3,nt,-7,-2,21*,-13,3
O=C(CCN1C(=O)c2ccccc2S1(=O)=O)Nc1cccc2ccccc12,nt,-29,-20,nt,3,nt,nt
COc1ccc(OCCNC(=O)c2cccc(Oc3ccc(C(F)(F)F)cc3[N+](=O)[O-])c2)cc1,5,-10,nt,4,14*,-12,2
Cc1ccc(S(=O)(=O)N2CCC(=O)N(C(COCc3cccc(C(F)(F)F)c3)C(C)C)CC2)cc1 (stereo not drawn),21,-140,nt,2,13*,-23,2
Cc1[nH]n(-c2ccccc2)c(=O)c1N=Nc1ccccc1,nt,-33,-19,nt,13*,nt,2
CCNC(=O)NC(=O)C(C)Sc1nc2ccccc2n1CC(C)C (stereo not drawn),3,12,6,-14,1,7,nt
CCOC(=O)C1=C(c2ccccc2)N=c2s/c(=C\c3cc(OC)c(OC)c(OC)c3)c(=O)n2C1c1cccs1 (stereo not drawn),2,3,-16,-15,12*,-12,4
Cc1cc(C)n(-c2ccc(C(=O)Nc3ccc(N4CCOCC4)cc3)cc2)n1,3,nt,-41,0,3,-21,nt
O=C(NCCOc1ccccc1)c1cc(C(=O)NCCOc2ccccc2)cc([N+](=O)[O-])c1,3,17,7,0,14*,-67,3
